In ChEMBL document CHEMBL1136866, “Synthesis, antiplatelet and in silico evaluations of novel N-substituted-phenylamino-5-methyl-1H-1,2,3-triazole-4-carbohydrazides” (Bioorg Med Chem, 2009):
Values after ≈ are worked out from the molar mass of the structure shown. Active and inactive are the calls of the source. The rule behind the calls is not given here.

Legend:
Type in all cases: functional
[1] = Antiplatelet activity in human citreated platelet rich plasma assessed as inhibition of arachidonic acid-induced platelet aggregation preincubated before arachidonic acid challenge
Outline: (§1)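 Human PRP prepared by whole-blood centrifugation (120g, 5 min, room temperature) and adjusted to 3.0 × 10^5 platelets/μL using homologous platelet-poor plasma (1500g, 5 min). Compound at 1–500 μg ml−1, or DMSO (final 1%), preincubated with PRP 2 min at 37 °C before agonist (ADP, adrenaline or arachidonic acid). IC50 in μg ml−1 from aggregation inhibition, assayed within 3 h of sampling.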

[2] = Antiplatelet activity in human citreated platelet rich plasma assessed as inhibition of arachidonic acid-induced platelet aggregation at 100 ug/ml preincubated before arachidonic acid challenge
Outline: (§2)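 Human PRP from whole blood spun 120g, 5 min, room temperature; platelet count set to 3.0 × 10^5/μL with homologous platelet-poor plasma (1500g, 5 min). PRP preincubated 2 min at 37 °C with compound at 100 μg ml−1 or DMSO solvent (final 1%), then agonist added (ADP, adrenaline or arachidonic acid). Read-out: % inhibition of aggregation, measured within 3 h of blood sampling.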

[3] = Antiplatelet activity in human citreated platelet rich plasma assessed as inhibition of adenosine diphosphate-induced platelet aggregation preincubated before adenosine diphosphate challenge; outline: as §1
[4] = Antiplatelet activity in human citreated platelet rich plasma assessed as inhibition of adrenaline-induced platelet aggregation preincubated before adrenaline challenge; outline: as §1
[5] = Antiplatelet activity in human citreated platelet rich plasma assessed as inhibition of adenosine diphosphate-induced platelet aggregation at 100 ug/ml preincubated before adenosine diphosphate challenge; outline: as §2
Platelet = assay: Antiplatelet activity in human citreated platelet rich plasma assessed as inhibition of adrenaline-induced platelet aggregation at 100 ug/ml preincubated before adrenaline challenge; outline: as §2

SMILES | IC50 [1] | IC50 [3] | IC50 [4] | inhibition at 100 µg/mL [2] | inhibition at 100 µg/mL [5] | inhibition (Platelet)
Cc1c(C(=O)N/N=C/c2ccc([N+](=O)[O-])o2)nnn1Nc1ccccc1 | 169 µg/mL (≈ 476 µM) | 11.6 µg/mL (≈ 32.6 µM) | 8.9 µg/mL (≈ 25 µM) | – | > 50% | Active
Cc1c(C(=O)N/N=C/c2ccco2)nnn1Nc1ccccc1 | 112 µg/mL (≈ 359 µM) | 338 µg/mL (≈ 1090 µM) | 20.1 µg/mL (≈ 64.8 µM) | – | – | Active
Cc1c(C(=O)N/N=C/c2ccc(Br)s2)nnn1Nc1ccccc1 | 9.1 µg/mL (≈ 22.5 µM) | 317 µg/mL (≈ 782 µM) | 13.4 µg/mL (≈ 33.1 µM) | ≥ 50% | – | Active
Cc1c(C(=O)N/N=C/c2ccco2)nnn1Nc1ccc(Cl)cc1 | 8.9 µg/mL (≈ 25.8 µM) | 261 µg/mL (≈ 757 µM) | 7.8 µg/mL (≈ 22.6 µM) | ≥ 50% | – | Active
CC(=O)Oc1ccccc1C(=O)O [ASPIRIN] | 32.5 µg/mL (≈ 180 µM) | 21.5 µg/mL (≈ 119 µM) | 11.7 µg/mL (≈ 64.9 µM) | – | – | –

Second part, led by results:

IC50 [1] | IC50 [3] | IC50 [4] | SMILES | inhibition at 100 µg/mL [2] | inhibition at 100 µg/mL [5] | inhibition (Platelet)
35.5 µg/mL (≈ 91.1 µM) | 136 µg/mL (≈ 350 µM) | 147 µg/mL (≈ 377 µM) | Cc1c(C(=O)N/N=C/c2ccc([N+](=O)[O-])o2)nnn1Nc1ccc(Cl)cc1 | ≥ 50% | – | –
33.1 µg/mL (≈ 93 µM) | 169 µg/mL (≈ 474 µM) | 145 µg/mL (≈ 406 µM) | Cc1c(C(=O)N/N=C/c2ccncc2)nnn1Nc1ccc(Cl)cc1 | ≥ 50% | – | –
32.2 µg/mL (≈ 90.8 µM) | 180 µg/mL (≈ 508 µM) | 28.9 µg/mL (≈ 81.5 µM) | Cc1c(C(=O)N/N=C/c2ccccc2)nnn1Nc1ccc(Cl)cc1 | ≥ 50% | – | Active
230 µg/mL (≈ 718 µM) | 19 µg/mL (≈ 59.4 µM) | 9.6 µg/mL (≈ 30 µM) | Cc1c(C(=O)N/N=C/c2ccccc2)nnn1Nc1ccccc1 | – | > 50% | Active
8.8 µg/mL (≈ 27.4 µM) | 278 µg/mL (≈ 864 µM) | 161 µg/mL (≈ 501 µM) | Cc1c(C(=O)N/N=C/c2ccncc2)nnn1Nc1ccccc1 | ≥ 50% | – | –
9.1 µg/mL (≈ 20.7 µM) | 332 µg/mL (≈ 756 µM) | 144 µg/mL (≈ 328 µM) | Cc1c(C(=O)N/N=C/c2ccc(Br)s2)nnn1Nc1ccc(Cl)cc1 | ≥ 50% | – | –
